The results in this text go back to the EternaBench riboswitch data.

In the data set the test system is MS2 coat protein. Briefly: apparent Kd, MS2 coat protein; higher = weaker binding; RNA-MaP array; FMN 200 µM where present. The gist of the method: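 Stalled E. coli RNA polymerase transcribed each design on Illumina sequencing-chip clusters. The clusters were titrated with SNAP-549-labelled MS2 coat protein, starting at 0.7 or 1.5 nM and doubling up to 3 µM, first without ligand and then with constant ligand, in 100 mM Tris-HCl pH 7.5, 80 mM KCl, 4 mM MgCl2, BSA, DTT, yeast tRNA and Tween-20. Green signal was normalised to red-channel RNA signal and to the control-cluster median Fmax. The apparent Kd is the median of filtered binding-curve fits made for each cluster.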

[1] abbreviates: designed as: OFF switch for flavin mononucleotide, no ligand.
Where [2] appears, read: ligand present: flavin mononucleotide, designed as: OFF switch for flavin mononucleotide.
Where [3] appears, read: designed as: ON switch for flavin mononucleotide, no ligand.
Setting [4] is: ligand present: flavin mononucleotide, designed as: ON switch for flavin mononucleotide.

By apparent Kd is commonly meant a dissociation constant that holds for the conditions of the assay. Consider “CCAAGCUGUGUGAGGAUAUGCUGGUCCUUGGAUCAGCAGAAGGCACAUGAGGAUCACCCAUGUGAAAAGCUUGG”, for which the “apparent Kd” value by setting is: under setting [1], 15.1 nM; under setting [2], 52.1 nM.
With “CGUGUUAACGAAGGAUAUGGAUACAUGAGGAUCACCCAUGUAUAUUUUGUGAUCUUGUUUAAGAUCCAGAAGGUCGUAUACACG”, the “apparent Kd” value is 33.8 nM under setting [1] and 84.7 nM under setting [2].
The like results for “GUCCUCUCUGAGGAUAUUAUCCGGUCCGAUUGAUAAGAAGGCAGUACAUGAGGAUCACCCAUGUGGGUUGUCUG” were, in that order, 62.6 nM and 170 nM.
As to “ACCUCACAUGAGGAUCACCCAUGUCAGGAUAUACGAAGGUAUAGCGCCGAAUACUGAAGUAGAAGGGACAGGCA”, the “apparent Kd” value is, setting by setting: under setting [1], 26.9 nM; under setting [2], 76.9 nM.
As to “AUUUAAAUGUCAGGAUAUGGUAGUUUAUACUUAUCAGAAGGGAUAAUUAUACUCAAGUACAUGAGGAUCACCCAUGUUAAAUCA”, the “apparent Kd” value was 30.5 nM under setting [3] and 15.8 nM under setting [4].
The like results for “GUUGAAGUCACAGGAUAUACGUCGUCUGUUGCCGUAGAAGGGUGAACUCAGCCUGACCGUGACAUGAGGAUCACCCAUGUGACC” were, in that order, 15.3 nM and 19.6 nM.
For “GGAUAGGACAGAGGAUAUACGAGCUAGAGAUACUAGCAAAAUUUCCUCACAUGAGGAUCACCCAUGUAGAAGGCUGUCCUAUCG”, the “apparent Kd” value is, setting by setting: under setting [1], 17.5 nM; under setting [2], 536 nM.
For “UCCUUCUGUUGAGGAUAUGUAAGACAGCGACUGCUAUUGCGGCACGCUGAUACAGAAGGCAACAUGAGGAUCACCCAUGUUCAA”, in that order: 22.9 nM and 199 nM.
The like results for “CUGCGCUAGGAGAAGGGCUAGAGUGUGAUAUAUUUGCCCGCGAGCACAUGAGGAUCACCCAUGUAGCAGGAUAUCCAAGCCGGU” were, in that order, 6.86 nM and 16.5 nM.
The like results for “CAGUUCUGAGGAUAUCCAUCCUCCUACAUGAGGAUCACCCAUGUUUCCCUCUGGGUUUUCGGAGAAGGCAGUUAUC” were, in that order, 299 nM and 547 nM.
Turning to “GUCCCGAGGGAGAAGGGCUAGAAGGUCCAGCUUAUGUGUGUUGCAACAUGAGGAUCACCCAUGUAGCAGGAUAUCCCUUGUACA”, the “apparent Kd” value under setting [1] is 18.1 nM and the “apparent Kd” value under setting [2] was 39.6 nM.
Take “UUACUCAUGUAAGGAUAUGCAGCCGAAACGGCUGUAGAAGGUACUAAAAUACAUGAGGAUCACCCAUGUCUUUUUAAUUUAGAC”: the “apparent Kd” value reads like this: under setting [3], 103 nM; under setting [4], 74.6 nM.
“GAGAAGGGAGGAUAUGCUGCUCGUCACUUGCGUGAUGAGUAGCAGAAGGCACAUGAGGAUCACCCAUGUAAAGG”: the “apparent Kd” value runs as follows: under setting [1], 84.2 nM; under setting [2], 29.4 nM.
The like results for “GCGUUUGUAUCACAUGUAUUACAUGAGGAUCACCCAUGUUACUAGGAUAUGUAUUAGUAUUAUCAACAGAAGGAGUAAGAACGC” were, in that order, 17.5 nM and 18.3 nM.
On to “CCUAAGGAGACAGGAUAUAGCGUGGUGGCCGGGCUCCAACGGCGAGCGGCGCUAGAAGGGUCACUACAUGAGGAUCACCCAUGU”, for which the “apparent Kd” value reads like this: under setting [3], 10.2 nM; under setting [4], 10.9 nM.
In the case of “AGCGGAUUGUAGAAGGGUGACAUGAGGAUCACCCAUGUUCAAAUGCGAUUUUCGGUAAUUGAUCCACAGGAUAUACUGUCCGAG”, the “apparent Kd” value is, setting by setting: under setting [3], 976 nM; under setting [4], 427 nM.
“GCUGCAUAGGCAGGAUAUGCAACAAUGAGAUGAAAAUACAUCUCAUUGACAUGAGGAUCACCCAUGUAGAAGGGCCUGUGCAGU”: the “apparent Kd” value reads like this: under setting [1], 16.3 nM; under setting [2], 18.9 nM.
In the case of “GCGAUUAAGUAGAAGGUACGUUAUAAGACAAUGUAAGGAUAUACUGACAUGAGGAUCACCCAUGUAAAAUUAGUUUACUGUCGC”, the “apparent Kd” value is, setting by setting: under setting [3], 7.34 nM; under setting [4], 6.44 nM.
For “GUUUUGAUAGGAUAUACAUGAGGAUCACCCAUGUCCCACCGGUUACCUAUGACCAUAUGUAGAAGGAUCGUUUG”, the “apparent Kd” value is, setting by setting: under setting [1], 51.7 nM; under setting [2], 78.9 nM.
The like results for “UGUCAUUUACAGAAGGGUAGUUGGGUUUUACAUGAGGAUCACCCAUGUUUUACAGGAUAUGUGUUUUGUUAAUAUUAAAGUUCA” were, in that order, 72.9 nM and 113 nM.
